# Assay outcomes: PubChem, The Scripps Research Institute Molecular Screening Center
# TAAR1 agonist: human TAAR1 agonists, primary screen, Fluo-8 calcium fluorescence, CHO RD-HGA16 cells; AID 624467, 2012; vehicle wells 0%, saturating PEA agonist 100%; 360,000 tested, 0.99% active; activation, % at 3 µM; Trace amine-associated receptor 1 (Homo sapiens), Q96RJ0;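 active = activation above the mean activation of all test compounds in the run plus 3 SD, cut at about 38% in these data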
#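 Test system: RD-HGA16 (CHO) cells co-expressing Gα16 and hTAAR1; dosing: one-point dosing at 3 µM (nominal); timing: 17-24 h seeding, 75 min 37 °C dye, 30 min RT; signal: kinetic Fluo-8 calcium fluorescence; read-out basis: % activation relative to PEA EC100 response; controls: DMSO and PEA EC100; replicates: n 1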
# TAAR1 antagonist: human TAAR1 antagonists, primary screen, Fluo-8 calcium fluorescence, CHO RD-HGA16 cells. inhibition, % at 3 µM. 360,000 tested, 1.5% active. Trace amine-associated receptor 1 (Homo sapiens), Q96RJ0. AID 624466, 2012. antagonist;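 active = inhibition above a per-plate cutoff, the mean inhibition of test compounds on that plate plus 3 SD, cut at about 49% in these data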;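 also: 0% = DMSO plus EC80 beta-PEA response and 100% = DMSO alone without agonist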
#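 Test system: RD-HGA16 CHO cells with stable hTAAR1 and Gα16 / Probe or stimulus: EC80 β-phenethylamine stimulus / Times: seeding 17-24 h prior, 75-min 37 °C, 30-min RT dye loading / Detection: Fluo-8 calcium-sensitive fluorescence / Read-out basis: % inhibition scaled between DMSO and EC80 PEA controls / Repeats: singlicate, one well per test compound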
# OX1R antag-1: OX1R (HCRTR1) antagonists, primary screen, fluorescence, CHO/OX1R cells, Fluo-8 calcium, orexin A. inhibition, % at 5 µM. 330,000 tested, 0.43% active. Fluo-8 calcium fluorescence. AID 434989, 2010. Orexin/Hypocretin receptor type 1 (Homo sapiens), O43613;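 active = inhibition above its plate's threshold, mean inhibition of all tested compounds on the plate plus 3 SD, cut at about 37% in these data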;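 also: 0% = orexin A challenge wells and 100% = SB-334867-A antagonist wells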
# Target sequence (O43613 whole entry, looked up): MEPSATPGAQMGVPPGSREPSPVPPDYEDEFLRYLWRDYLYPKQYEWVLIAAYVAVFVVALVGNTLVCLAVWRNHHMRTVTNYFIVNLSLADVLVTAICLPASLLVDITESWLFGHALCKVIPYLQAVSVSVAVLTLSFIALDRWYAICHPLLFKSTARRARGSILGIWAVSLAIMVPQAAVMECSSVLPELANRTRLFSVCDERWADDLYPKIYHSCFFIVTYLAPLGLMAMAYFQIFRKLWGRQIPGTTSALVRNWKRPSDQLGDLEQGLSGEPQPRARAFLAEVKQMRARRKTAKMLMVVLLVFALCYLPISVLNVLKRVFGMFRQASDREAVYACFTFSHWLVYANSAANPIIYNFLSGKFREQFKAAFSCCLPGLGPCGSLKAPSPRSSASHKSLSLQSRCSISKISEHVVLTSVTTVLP
# GPR7 antagonist: GPR7 receptor antagonists, primary screen, cell-based, fluorescence, single concentration. 290,000 tested, 1.1% active. inhibition, % at 4.4 µM. AID 1861, 2009. GPR7-expressing cells, fluorescence antagonist assay; in the data active = inhibition above about 16%, passing the limit was not always enough;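 also: cells stimulated with the agonist NPW; 0% = agonist with vehicle and 100% = vehicle without agonist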
# Target sequence (P48145 whole entry, looked up): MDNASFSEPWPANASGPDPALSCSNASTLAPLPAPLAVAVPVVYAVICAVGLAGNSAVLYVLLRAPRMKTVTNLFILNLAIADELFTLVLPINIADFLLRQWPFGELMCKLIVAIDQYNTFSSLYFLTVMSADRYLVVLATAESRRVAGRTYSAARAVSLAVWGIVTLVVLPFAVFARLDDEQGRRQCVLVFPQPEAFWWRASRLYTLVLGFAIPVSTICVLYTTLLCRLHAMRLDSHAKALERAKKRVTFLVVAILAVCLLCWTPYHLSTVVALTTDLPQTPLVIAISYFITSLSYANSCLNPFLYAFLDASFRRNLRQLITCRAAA
# CHO parental Ca: ATP-evoked calcium signal inhibitors, parental CHO, primary screen, counter-screen for OX1R antagonist project, cell-based, fluorescence, Fluo-8 calcium dye; parental CHO-K1, ATP-induced calcium, Fluo-8 fluorescence; inhibition, % at 5.6 µM; 330,000 tested, 0.63% active; AID 463079, 2010;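 active = inhibition above that plate's mean sample inhibition plus 3 SD, cut at about 26% in these data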;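 also: 0% = ATP-challenged DMSO wells and 100% = DMSO wells without ATP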
#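 test system = CHO parental line | reagent = ATP stimulus | measured by = intracellular calcium via Fluo-8 no-wash fluorescent dye | control set = ATP and no-ATP DMSO wells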
# OX1R antag-2: antagonists of human orexin 1 receptor (OX1R). OX1R-expressing cells, FRET antagonist read-out. inhibition, % at 6.6 µM. 330,000 tested, 1.8% active; in the data active = inhibition mostly above about 38%, no sharp cut-off; inactive = mostly below about 40%;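 also: 0% = agonist challenge alone and 100% = reference antagonist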
# nonsel antag count: nonselective antagonists in TAAR1 counter-screen cells, counter-screen for hTAAR1 antagonist project, cell-based, fluorescence, calcium; shares compounds with TAAR1 antagonist; counterscreen cell line, antagonist mode; inhibition, % at 3 µM; 2,400 tested, 77% active; in the data active = inhibition above about 22%;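 also: CHO-Ga16 host cells stimulated with ATP at an EC80 level; 0% = agonist EC80 plus vehicle and 100% = vehicle without agonist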
# TAAR1 antag conf: human TAAR1 antagonists, retest of hits, confirmation, cell-based, fluorescence; shares compounds with TAAR1 antagonist; TAAR1-expressing cells, fluorescence antagonist read-out; inhibition, % at 3 µM; 2,400 tested, 40% active; in the data active = inhibition above about 49%;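 also: CHO-Ga16 host cells challenged with agonist PEA near its EC80; 0% = agonist at EC80 plus vehicle and 100% = vehicle with no agonist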
# Ga16 nonsel ag: calcium activation in Ga16-expressing cells, counter-screen for TAAR1 antagonist project, cell-based, fluorescence; shares compounds with TAAR1 antagonist; AID 651953, 2012; agonist counterscreen; 2,400 tested, 18% active; activation, % at 3 µM; in the data active = activation above about 12%;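 also: 0% = vehicle wells and 100% = saturating stimulus response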
# TAAR1 ag counter: TAAR1 activation by candidate antagonists – cell-based, fluorescence, counter-screen for TAAR1 antagonist project. shares compounds with TAAR1 antagonist. hTAAR1 cell line, agonist mode. activation, % at 3 µM. 2,400 tested, 2% active. AID 651955, 2012; in the data active = activation above about 37%;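 also: CHO cells stably expressing TAAR1 with calcium dye readout; 0% = DMSO vehicle and 100% = full agonist response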
# * hit, by the source's call; . = not tested or not shown. Rows were chosen to be rich in hits. Some 4.6% of all compounds tested hit in one or more screens of this group.
SMILES,TAAR1 agonist,TAAR1 antagonist,OX1R antag-1,GPR7 antagonist,CHO parental Ca,OX1R antag-2,nonsel antag count,TAAR1 antag conf,Ga16 nonsel ag,TAAR1 ag counter
O=C(Cn1cnc2ccccc21)c1ccc(Br)cc1,0.2,-5.6,-6.1,-5.4,-15.8,27.6,.,.,.,.
O=C(Cc1c(F)cccc1Cl)N1CCN(S(=O)(=O)c2cccs2)CC1,8.5,-0.7,-10.4,.,-7.0,3.8,.,.,.,.
Cc1ccc(C(=O)N(C)[C@H]2C[C@H]3c4[nH]c5c(-c6ccccc6)cccc5c4CCN3C(=O)[C@H]2[C@H](C)O)cc1,2.2,1.6,.,.,.,.,.,.,.,.
Cc1cc(=O)n2[nH]c(-c3ccccc3)cc2n1,3.3,-18.3,-25.1,4.6,-5.7,30.3,.,.,.,.
O=C(Nc1ccc2oc(-c3cccnc3)nc2c1)c1ccc(Br)o1,19.7,52.0*,-12.0,-7.1,-7.2,12.8,16.9,25.3,4.4,4.9
COc1cc(/C=C2\SC(=S)N(CCCCC(=O)O)C2=O)ccc1OS(=O)(=O)c1ccc(C)cc1,12.3,65.1*,-4.2,.,20.8,22.3,49.8*,49.6*,12.0*,6.6
COc1ccccc1NC(=O)Nc1nc(CC(=O)Nc2cc(F)ccc2F)cs1,11.4,59.7*,-21.7,.,-2.6,12.6,33.8*,56.4*,9.6,10.8
CCOC(=O)c1sc(SC)nc1N,5.4,12.2,-3.3,-4.2,-6.2,2.7,.,.,.,.
Cc1ccc(NC(=O)c2ccc(N3C(=O)C4CC=C(Cl)CC4C3=O)cc2)cc1 (centres undefined),26.9,62.5*,10.3,6.2,-6.4,14.7,23.8*,44.8,13.4*,14.5
CN(Cc1ccccc1)C(=O)c1ncn(Cc2ccccc2)c1C(=O)N(C)Cc1ccccc1,28.7,63.9*,-7.5,.,-24.2,24.3,28.7*,56.3*,11.7*,9.4
Cc1ccnc(SCCn2c(N3CCCCC3)nc3c2c(=O)[nH]c(=O)n3C)n1,.,.,.,0.7,.,.,.,.,.,.
Cc1ccc(C)c(OCCC(=O)OCC(=O)NCCNC(=O)COC(=O)CCOc2cc(C)ccc2C)c1,20.2,86.7*,12.1,.,-0.4,12.6,47.7*,68.2*,16.5*,17.7
Clc1nnc(N/N=C/c2ccccc2)c2ccccc12,10.7,6.7,-10.8,-11.1,-30.4,14.1,.,.,.,.
COc1cc(SC)ccc1C(=O)Nc1ccccc1C#N,25.1,49.8*,-16.0,-3.7,-20.0,13.6,8.5,15.7,-0.5,-0.3
COC(=O)c1c(-c2ccc(OC)cc2)c2c(c3c4cc(OC)ccc4n(C(=O)c4ccccc4)c13)C(=O)N(C)C2,1.5,23.9,.,.,.,.,.,.,.,.
COC(=O)N1Cc2ccnnc2CC1c1ccccc1-c1ccc(F)cc1 (centres undefined),3.7,-33.5,.,.,.,.,.,.,.,.
COCCNC(=O)c1c(N)[nH]c(C(=O)c2ccc(Br)cc2)c1-c1ccc(Br)cc1,0.0,1.4,.,.,.,.,.,.,.,.
NC(=O)c1ncn([C@@H]2O[C@H](C(=O)Nc3ccc(Oc4ccccc4)nc3)[C@@H](O)[C@H]2O)n1,1.4,-18.9,.,.,.,.,.,.,.,.
O=C(NCCc1ccccc1)c1ccc2c(c1)S(=O)(=O)c1ccccc1C2=O,16.4,51.7*,-25.0,.,-19.2,24.4,20.9,46.1,7.0,5.7
O=C1c2cccc3c2C2(O)c4c1cccc4C(=O)c1cccc(c12)C3=O,15.3,71.0*,.,.,.,.,32.8*,50.9*,10.2,11.3
CCOc1ccc(/C=C2\SC(=S)N(NS(=O)(=O)c3ccc(C)cc3)C2=O)cc1OC,12.1,74.9*,-20.1,-19.2,-10.2,55.5,28.9*,50.7*,7.2,4.5
COc1ccc(CCNC(=O)c2cc3c(=O)n4cccc(C)c4nc3n(CCCN3CCOCC3)c2=N)cc1,-0.4,5.2,-18.0,-7.6,-16.3,22.8,.,.,.,.
CCN(CC)Cc1cc(NC2=NS(=O)(=O)c3ccccc32)ccc1OC(=O)c1ccccc1,0.6,-6.9,-5.9,5.9,11.9,11.1,.,.,.,.
Cc1cccc(N2CCN(C3=NC(=O)/C(=C\c4cn[nH]c4-c4ccccc4)S3)CC2)c1,8.8,60.6*,-8.0,-10.7,-8.5,18.2,41.0*,58.7*,5.9,0.9
COc1cc2c(c3c1c(=O)c1ccccc1n3C)C=CC(C)(C)O2,0.7,-29.2,.,.,.,.,.,.,.,.
SMILES,TAAR1 agonist,TAAR1 antagonist,OX1R antag-1,GPR7 antagonist,CHO parental Ca,OX1R antag-2,nonsel antag count,TAAR1 antag conf,Ga16 nonsel ag,TAAR1 ag counter
C#CCN1CC(COc2ccccc2)Oc2cccc(Oc3ccc(C(C)C)cc3)c2S1(=O)=O (centres undefined),0.7,5.1,.,.,.,.,.,.,.,.
COc1cc2c(cc1OC)C1=C(C#N)CN(C3CCCCC3)CN1CC2,7.6,52.6*,-30.9,-16.6,-18.6,7.4,23.2*,33.5,9.7,7.4
O=C(COC(=O)c1cc([N+](=O)[O-])ccc1N1CCOCC1)NCc1ccccc1,1.0,-9.4,.,.,.,.,.,.,.,.
Cc1cccc(C(=O)OC(C)C(=O)Nc2ccc(S(=O)(=O)N3CCCC3)cc2)c1O (centres undefined),14.9,68.2*,1.2,.,-5.7,-0.8,35.7*,55.0*,11.7*,17.8
O=C(Nc1cccc(-c2nc3ccccc3o2)c1)c1cccnc1,10.2,66.7*,-17.5,0.9,-17.1,65.3*,23.4*,35.5,9.7,7.2
COc1cc(NC(=O)Cc2ccccc2)cc(OC)c1,0.4,9.4,-10.0,0.4,-3.4,32.3,.,.,.,.
COc1ccc(CNC(=O)Cc2csc(NC(=O)Nc3ccccc3OC)n2)cc1,15.4,56.3*,1.3,.,-15.1,7.5,21.2,36.3,6.4,3.1
